Source: ChEMBL document CHEMBL4376838, “Discovery of Novel Celastrol Derivatives as Hsp90-Cdc37 Interaction Disruptors with Antitumor Activity” (J Med Chem, 2019)
Active and inactive are the calls of the source. No cut-off for these calls is given here.

Assays:
[1] = test system: A549; assay: Induction of cell cycle arrest in human A549 cells assessed as accumulation at G1 phase at 0.2 uM incubated for 24 hrs by PI staining based flow cytometric analysis (reference value: 60.14%); assay type: functional
Method in brief: (§1)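 A549 cells (4×10^5 per 6 cm dish) were grown 24 h, then exposed to compound (0.2, 0.4, 0.8 μM) or DMSO for 24 h. Cells fixed in 75% ethanol at −20 °C for at least 12 h, treated with RNase A at 37 °C for 30 min, then stained with PI for 15 min in the dark. Analysed by flow cytometry, mean ± SD, n = 3.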

[2] = biological target: Heat shock protein HSP 90-alpha (Homo sapiens) (UniProt P07900); assay: Inhibition of ATP binding to human HSP90 alpha at 5 to 10 uM preincubated for 30 mins followed by gamma phosphate-linked ATP sepharose addition and measured after 30 mins by ATP-binding sepharose assay based western blot analysis
Method in brief: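 Purified human Hsp90α incubated on ice 30 min with compound or DMSO in 10 mM Tris-HCl pH 7.5, 50 mM KCl, 5 mM MgCl2, 2 mM DTT, 20 mM Na2MoO4, 0.01% NP-40. γ-phosphate-linked ATP-Sepharose then added, 30 min at 37 °C with frequent mixing. Resin washed and pelleted, bound Hsp90α detected by SDS-PAGE/Western blot.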

[3] = biological target: Heat shock protein HSP 90-alpha (Homo sapiens) (UniProt P07900); assay: Binding affinity to full length Hsp90alpha (unknown origin) assessed as reduction in absorption at 440 nm reaching equilibrium within 5 mins at 100 uM by UV absorption analysis; conditions: in the assay text read “within 15 mins” for “within 5 mins”
Method in brief: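 Compound (100 μM) mixed with GSH (100 μM), Cdc37 (1.5 μM) or Hsp90 (1.5 μM) in PBS containing 1% DMSO, incubated at 37 °C for 0, 5, 15 and 30 min. UV spectra scanned 200-500 nm, with absorbance at 440 nm compared against the 0 min value (A/A0). Mean ± SD, n = 3.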

[4] = test system: A549; assay: Induction of apoptosis in human A549 cells assessed as early apoptotic cells at 1.2 uM incubated for 48 hrs by Annexin V-FITC and PI staining based flow cytometric analysis (reference value: 0.5%); assay type: functional
Method in brief: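 A549 cells (4×10^5 per 6 cm dish) cultured 24 h, then treated 48 h with compound or DMSO. Cells gently harvested, washed twice in cold PBS, resuspended in binding buffer with Annexin V and PI, stained 15 min at room temperature in the dark, analysed by flow cytometry. Mean ± SD, n = 3.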

[5] = test system: A549; assay: Induction of apoptosis in human A549 cells assessed as early apoptotic cells at 0.6 uM incubated for 48 hrs by Annexin V-FITC and PI staining based flow cytometric analysis (reference value: 0.5%); assay type: functional
[6] = test system: A549; assay: Induction of cell cycle arrest in human A549 cells assessed as accumulation at S phase at 0.8 uM incubated for 24 hrs by PI staining based flow cytometric analysis (reference value: 27.59%); assay type: functional; method in brief: as §1
[7] = test system: A549; assay: Induction of mitochondrial membrane potential loss in human A549 cells assessed as cells with depolarized mitochondria by measuring increase in J-monomer green fluorescence intensity at 0.8 uM incubated for 24 hrs by JC1 staining based fluorescence microscopic method (reference value: 1.5%); assay type: functional
[8] = test system: A549; assay: Induction of cell cycle arrest in human A549 cells assessed as accumulation at S phase at 0.4 uM incubated for 24 hrs by PI staining based flow cytometric analysis (reference value: 27.59%); assay type: functional; method in brief: as §1
[9] = test system: A549; assay: Induction of apoptosis in human A549 cells assessed as viable cells at 0.3 uM incubated for 48 hrs by Annexin V-FITC and PI staining based flow cytometric analysis (reference value: 95.5%); assay type: functional; conditions: A549, 48 h, read-out: Activity
[10] = biological target: T1, Hsp90 co-chaperone Cdc37 (Homo sapiens) (UniProt Q16543); assay: Binding affinity to Cdc37 in human A549 cells assessed as inhibition of HSP90-Cdc37 interaction by measuring decrease in Bcl2 protein level at 1.25 to 5 uM incubated for 12 hrs by Western blot analysis; assay type: cell-based
T1 sequence (whole entry): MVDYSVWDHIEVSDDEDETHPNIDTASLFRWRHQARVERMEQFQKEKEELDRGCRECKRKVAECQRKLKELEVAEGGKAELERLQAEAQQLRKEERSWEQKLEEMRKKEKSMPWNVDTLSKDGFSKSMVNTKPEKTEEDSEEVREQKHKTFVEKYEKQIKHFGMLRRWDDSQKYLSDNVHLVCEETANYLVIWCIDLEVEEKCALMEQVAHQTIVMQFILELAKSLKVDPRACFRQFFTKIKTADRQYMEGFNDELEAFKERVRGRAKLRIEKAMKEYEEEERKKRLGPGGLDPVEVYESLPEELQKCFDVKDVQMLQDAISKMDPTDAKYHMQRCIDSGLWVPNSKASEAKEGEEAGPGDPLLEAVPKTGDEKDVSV
Method in brief: (§2)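 A549 cells (5×10^5 per 6 cm dish) were allowed to settle 12 h, then treated with DMSO or compound at the indicated concentrations for 12 h. Lysates were adjusted to 3 mg/ml protein by BCA and resolved on 10% SDS-PAGE, then Western blotted. β-actin or Hsp90 served as the loading control. Three separate experiments, mean ± SD.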

[11] = biological target: T1, Hsp90 co-chaperone Cdc37 (Homo sapiens); assay: Binding affinity to Cdc37 in human A549 cells assessed as inhibition of HSP90-Cdc37 interaction by measuring decrease in CDK4 protein level incubated for 12 hrs by Western blot analysis; assay type: cell-based; method in brief: as §2
[12] = test system: A549; assay: Induction of apoptosis in human A549 cells assessed as viable cells at 0.6 uM incubated for 48 hrs by Annexin V-FITC and PI staining based flow cytometric analysis (reference value: 95.5%); assay type: functional; conditions: A549, 48 h, read-out: Activity
[13] = test system: A549; assay: Induction of cell cycle arrest in human A549 cells assessed as accumulation at G2 phase at 0.4 uM incubated for 24 hrs by PI staining based flow cytometric analysis (reference value: 19.37%); assay type: functional; method in brief: as §1
[14] = test system: A549; assay: Induction of cell cycle arrest in human A549 cells assessed as accumulation at S phase at 0.2 uM incubated for 24 hrs by PI staining based flow cytometric analysis (reference value: 27.59%); assay type: functional; method in brief: as §1
[15] = test system: A549; assay: Induction of apoptosis in human A549 cells assessed as late apoptotic cells at 0.6 uM incubated for 48 hrs by Annexin V-FITC and PI staining based flow cytometric analysis (reference value: 3.0%); assay type: functional
[16] = test system: A549; assay: Induction of cell cycle arrest in human A549 cells assessed as accumulation at G1 phase at 0.8 uM incubated for 24 hrs by PI staining based flow cytometric analysis (reference value: 60.14%); assay type: functional; method in brief: as §1
[17] = biological target: T1, Hsp90 co-chaperone Cdc37 (Homo sapiens); assay: Binding affinity to Cdc37 in human A549 cells assessed as inhibition of HSP90-Cdc37 interaction by measuring increase in cleaved caspase-3 protein level at 1.25 to 5 uM incubated for 12 hrs by Western blot analysis; assay type: cell-based; method in brief: as §2
[18] = Binding affinity to DTT in DMSO-d6 with retention of CA moiety at 0.02 mmol incubated for 20 mins in ultrasound by 1H NMR-spectroscopic analysis
[19] = test system: A549; assay: Antiproliferative activity against human A549 cells assessed as inhibition of cell growth at 1.5 uM incubated for 48 hrs by MTT assay relative to control; assay type: functional; conditions: A549, 48 h, read-out: GI

inhibition [2]: inactive
Activity [3]: Active
inhibition [10]: Active
inhibition [11]: Dose-dependent effect
inhibition [17]: Active
Activity [18]: Active
Compound: CC1=C(O)C(=O)C=C2C1=CC=C1[C@@]2(C)CC[C@@]2(C)[C@@H]3C[C@](C)(C(=O)OCCCOC(=O)/C=C(\C#N)c4ccc(F)cc4)CC[C@]3(C)CC[C@]12C
Activity [1]: 64.36%
Activity [4]: 7.4%
Activity [5]: 5.9%
Activity [6]: 23.85%
Activity [7]: 26.2%
Activity [8]: 23.34%
viability at 0.3 µM [9]: 85.2%
viability at 0.6 µM [12]: 71.2%
Activity [13]: 16%
Activity [14]: 26.39%
Activity [15]: 16.9%
Activity [16]: 70.49%
inhibition of growth at 1.5 µM [19]: 78.5%
